This is an account of results in ChEMBL document CHEMBL1130180, “17-Imidazolyl, pyrazolyl, and isoxazolyl androstene derivatives. Novel steroidal inhibitors of human cytochrome C17,20-lyase (P450(17 alpha)” (J Med Chem, 1997).

Data set [1] deals with T1, Steroid 17-alpha-hydroxylase/17,20 lyase (Homo sapiens, UniProt P05093).
T1 sequence (P05093 whole entry): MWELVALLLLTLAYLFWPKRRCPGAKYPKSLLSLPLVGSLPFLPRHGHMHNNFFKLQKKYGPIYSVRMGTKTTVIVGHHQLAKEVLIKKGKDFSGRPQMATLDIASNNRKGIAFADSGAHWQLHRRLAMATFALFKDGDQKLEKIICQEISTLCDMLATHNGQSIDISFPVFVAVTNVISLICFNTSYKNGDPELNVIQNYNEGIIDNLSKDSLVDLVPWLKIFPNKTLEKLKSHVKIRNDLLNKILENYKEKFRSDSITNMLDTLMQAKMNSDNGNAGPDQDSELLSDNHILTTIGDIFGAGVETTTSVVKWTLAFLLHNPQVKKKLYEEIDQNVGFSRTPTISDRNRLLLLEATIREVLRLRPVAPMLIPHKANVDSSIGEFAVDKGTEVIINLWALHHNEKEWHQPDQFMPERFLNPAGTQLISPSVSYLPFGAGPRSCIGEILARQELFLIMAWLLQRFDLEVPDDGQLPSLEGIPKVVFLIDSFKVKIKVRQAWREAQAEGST
Description: Inhibition of human testicular microsomal Cytochrome P450 17A1. The procedure, abridged: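 Human testis microsomes (orchidectomy tissue from untreated prostate cancer patients, stored at -70 °C, diluted in 0.1 M phosphate buffer). Radiometric: 10 μM [21-3H]-17α-hydroxypregnenolone, NADPH-generating system, pH 7.4, 10 min preincubation, then ~90 µg protein for 60 min under O2 at 34 °C. [3H]acetic acid measured in aqueous phase after chloroform extraction and charcoal. IC50 from log-log regression; six concentrations.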

Data set [2] concerns the target T2, Steroid 17-alpha-hydroxylase/17,20 lyase (Rattus norvegicus, UniProt P11715).
T2 sequence (P11715 whole entry): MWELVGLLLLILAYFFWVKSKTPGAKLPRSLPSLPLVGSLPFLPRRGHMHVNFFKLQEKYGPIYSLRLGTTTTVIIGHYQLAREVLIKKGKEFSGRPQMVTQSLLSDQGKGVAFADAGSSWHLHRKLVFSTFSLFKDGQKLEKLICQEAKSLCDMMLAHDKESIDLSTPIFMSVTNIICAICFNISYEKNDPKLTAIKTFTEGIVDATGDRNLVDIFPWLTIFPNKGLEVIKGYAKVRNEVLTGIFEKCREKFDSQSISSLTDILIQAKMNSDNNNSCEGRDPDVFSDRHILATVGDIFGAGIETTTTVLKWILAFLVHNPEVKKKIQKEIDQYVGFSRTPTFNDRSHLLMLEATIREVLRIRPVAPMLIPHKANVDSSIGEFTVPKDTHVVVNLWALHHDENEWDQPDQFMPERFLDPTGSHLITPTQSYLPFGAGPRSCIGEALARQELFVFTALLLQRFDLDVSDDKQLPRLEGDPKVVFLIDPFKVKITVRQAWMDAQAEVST
The data set is described as follows: Percent inhibition of rat testicular microsomal Cytochrome P450 17A1. On the set-up: concentration or dose not given beside the values. The procedure, abridged: (§1)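 Single-concentration screen at 1500 nM using adult Sprague-Dawley rat testis microsomes. Incubation: 10 μM [21-3H]-17α-hydroxypregnenolone with NADPH-generating system, pH 7.4, 60 min, 34 °C, under O2. Percent inhibition was read from tritiated acetic acid in the aqueous phase after chloroform extraction of steroids.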

The target of data set [3] is T2, Steroid 17-alpha-hydroxylase/17,20 lyase. The data set is described as follows: Inhibition of rat testicular microsomal Cytochrome P450 17A1. The procedure, abridged:
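Adult Sprague-Dawley rat (200-250 g) testicular microsomes, about 90 µg protein. [21-3H]-17α-hydroxypregnenolone was used at 10 µM total. Cofactors were NADP 65 µM, glucose 6-phosphate 0.71 mM and G6PDH 0.13 IU in phosphate buffer pH 7.4. Compounds were preincubated 10 min, then reacted 60 min under O2 at 34 °C. Released [3H]acetic acid was counted after chloroform extraction and charcoal treatment.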

In data set [4] the target is T1, Steroid 17-alpha-hydroxylase/17,20 lyase. Description: Percent inhibition of human testicular microsomal Cytochrome P450 17A1. Details: concentration or dose not given beside the values; call rule not given here. The method in brief: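 Human testis microsomes were incubated 60 min at 34 °C under O2 with 10 μM [21-3H]-17α-hydroxypregnenolone and NADPH-generating system (pH 7.4). Test compound was present at a single 150 or 400 nM. Inhibition was read from [3H]acetic acid released to the aqueous phase after chloroform extraction.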

The target in data set [5] is T2, Steroid 17-alpha-hydroxylase/17,20 lyase. The data set is described as follows: Percent inhibition of rat testicular microsomal Cytochrome P450 17A1; No Inhibition. The procedure, abridged: as §1

Consider `CC(C1N=CC=N1)[C@H]1CCC2C3CCC4=CC(=O)CC[C@]4(C)C3CC[C@@]21C` (some centres not stated), for which the IC50 – broadly, the concentration that gives 50% inhibition – in data set [1] was greater than 30000 nM.
Turning to `C[C@]12CCC3C(CC=C4CC(O)CC[C@@]43C)C1CCC2c1ccon1` (some centres not stated), in data set [2], the Inhibition (in general, the share of the control response that was lost under treatment) came out at 54%. This compound had a half-maximal inhibitory concentration (IC50) in data set [1] of 1110 nM.
`C[C@]12CCC(=O)C=C1CCC1C2CC[C@@]2(C)C1CC[C@@H]2C1N=CC=N1` (some centres not stated) gave an Inhibition in data set [2] of 25%. Besides, in data set [1], the Conc worked out at 400 nM.
For the compound `C[C@]12CCC(=O)C=C1CCC1C2CC[C@]2(C)C(c3ccn[nH]3)=CCC12` (some centres not stated), the 50% inhibitory concentration (IC50) in data set [3] amounted to 76 nM; in data set [1] it was 59 nM.
In the case of `C[C@]12CCC3C(CC=C4CC(O)CC[C@@]43C)C1CCC2c1ccno1` (some centres not stated), the Inhibition was determined as 93% in data set [2] and 21% in data set [4]. In data set [1], this compound yielded a Conc of 150 nM.
As for `C[C@]12CCC(=O)C=C1CCC1C2CC[C@@]2(C)C1CC[C@@H]2c1cnc[nH]1` (some centres not stated), the figures for the IC50 in data set [3] and in data set [1] were 79 nM and 58 nM, respectively.
Regarding `C[C@]12CCC(O)CC1=CCC1C2CC[C@]2(C)C(c3ccnn3-c3ccccc3)=CCC12` (some centres not stated), the figures for the Inhibition entry in data set [5] and in data set [4] were “Not Active” and 11%, respectively. In data set [1], this compound came in with a Conc of 150 nM.
Take `C[C@]12CCC3C(CC=C4CC(O)CC[C@@]43C)C1CCC2c1ccn[nH]1` (some centres not stated): the results for the Inhibition in data set [2] and in data set [4] were 92% and 20%, respectively. In addition, the Conc in data set [1] worked out at 150 nM.
On to `C[C@]12CC[C@H](O)CC1=CC[C@@H]1[C@@H]2CC[C@]2(C)C(c3ccn[nH]3)=CC[C@@H]12`, for which the 50% inhibitory concentration (IC50) in data set [3] was found to be 28 nM; in data set [1], 42 nM.
For `C[C@]12CC[C@H]3[C@@H](CC=C4C[C@@H](O)CC[C@@]43C)[C@@H]1CC[C@@H]2c1cnc[nH]1`, in that order: 91 nM and 66 nM.
In data set [1], `C[C@]12CC[C@H](O)CC1=CC[C@@H]1[C@@H]2CC[C@@]2(C)[C@H]1CC1O[C@]12c1cnc[nH]1` (some centres not stated) displayed an IC50 of 430 nM.
Consider `C[C@]12CC[C@H](O)CC1=CC[C@@H]1[C@@H]2CC[C@]2(C)C(c3ccno3)=CC[C@@H]12`, for which the values for the IC50 in data set [3] and in data set [1] were 84 nM and 108 nM, respectively.
As for `C[C@]12CC[C@H](O)CC1=CC[C@@H]1[C@@H]2CC[C@]2(C)C(c3ncc[nH]3)=CC[C@@H]12`, in data set [2], the Inhibition is recorded as 65%. The compound also had a half-maximal inhibitory concentration (IC50) in data set [1] of 21 nM.
`CC(=O)O[C@H]1CC[C@@]2(C)C(=CC[C@H]3[C@@H]4CC[C@H](C5=CNC(C(C)=O)N5)[C@@]4(C)CC[C@@H]32)C1` (some centres not stated): the 50% inhibitory concentration (IC50) in data set [3] came out at 5460 nM; in data set [1], 100 nM.
As for `C[C@]12CC[C@H](O)CC1=CC[C@@H]1[C@@H]2CC[C@]2(C)C(c3c[nH]cn3)=CC[C@@H]12`, the IC50 in data set [3] was 49 nM; in data set [1], 24 nM.
In data set [2], `CC(=O)O[C@H]1CC[C@@]2(C)C(=CC[C@H]3[C@@H]4CC[C@H](c5c[nH]cn5)[C@@]4(C)CC[C@@H]32)C1` yielded an Inhibition of 55%. In data set [1], the IC50 amounted to 199 nM.
`Cc1ncc([C@H]2CC[C@H]3[C@@H]4CC=C5C[C@@H](O)CC[C@]5(C)[C@H]4CC[C@]23C)[nH]1` gave an IC50 in data set [3] of 4810 nM. For the same compound, in data set [4], the Inhibition is recorded as 26%.
The compound `CC(=O)O[C@H]1CC[C@@]2(C)C(=CC[C@@H]3[C@@H]2CC[C@]2(C)C(c4cnc[nH]4)=CC[C@@H]32)C1` had an Inhibition in data set [2] of 92%.
`C[C@]12CCC(=O)C=C1CCC1C2CC[C@@]2(C)C1CC[C@]2(O)c1c[nH]cn1` (some centres not stated) returned an IC50 in data set [1] of 1200 nM.
Take `C[C@]12CCC(=O)C=C1CCC1C2CC[C@]2(C)C(c3cnc[nH]3)=CCC12` (some centres not stated): the values for the IC50 in data set [3] and in data set [1] were 14 nM and 50 nM, respectively.
With `Cn1ccc(C2=CCC3C4CC=C5CC(O)CC[C@]5(C)C4CC[C@]23C)n1` (some centres not stated), the results for the Inhibition entry in data set [5] and in data set [4] were “Not Active” and 25%, respectively. In data set [1], this compound displayed a Conc of 150 nM.
For `Cn1nccc1C1=CCC2C3CC=C4CC(O)CC[C@]4(C)C3CC[C@]12C` (some centres not stated), the Inhibition entry is “Not Active” in data set [5] and 12% in data set [4]. Also, in data set [1], the Conc stood at 150 nM.
For `Cc1nc(C2CCC3C4CC=C5CC(O)CC[C@]5(C)C4CC[C@]23C)co1` (some centres not stated) the same measures were “Not Active”, 21% and 400 nM.
As to `C[C@]12CCC3C(CC=C4CC(O)CC[C@@]43C)C1CCC2c1ncc[nH]1` (some centres not stated), the Inhibition in data set [2] is 19%; in data set [4], 24%. In data set [1], the Conc is 400 nM.
For `C[C@]12CCC(O)CC1=CCC1C2CC[C@@]2(C)C1CC[C@@H]2c1c[nH]c(-c2ccccc2)n1` (some centres not stated), the Inhibition result in data set [5] is listed as “Not Active”; in data set [4] it was 21%. In data set [1], this compound returned a Conc of 400 nM.
On to `C[C@]12CCC(=O)C=C1CCC1C2CC[C@]2(C)C(c3ccno3)=CCC12` (some centres not stated), for which the IC50 amounted to 32 nM in data set [3] and 39 nM in data set [1].
For `CC(=O)N1CCN(c2ccc(OC[C@H]3CO[C@](Cn4ccnc4)(c4ccc(Cl)cc4Cl)O3)cc2)CC1` [KETOCONAZOLE], in data set [3], inhibition was half-maximal at 1070 nM (IC50).
